13 molecules from ChEMBL document CHEMBL1145506, “Activation of inhibitors by sortase triggers irreversible modification of the active site” (J Biol Chem, 2007) can be followed below.

Data set [1] concerns the target T1, Sortase A (Staphylococcus aureus) (UniProt Q9S446).
T1 sequence (whole entry): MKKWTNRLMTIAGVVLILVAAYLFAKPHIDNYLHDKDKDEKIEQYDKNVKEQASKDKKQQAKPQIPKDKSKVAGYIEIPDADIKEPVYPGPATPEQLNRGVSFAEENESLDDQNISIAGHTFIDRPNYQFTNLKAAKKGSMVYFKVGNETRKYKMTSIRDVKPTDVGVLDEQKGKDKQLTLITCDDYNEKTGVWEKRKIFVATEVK
Briefly: Inhibition of Staphylococcus aureus sortase A at 10 ng. In a few lines:
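Purified S. aureus SrtA (2 μM) preincubated with 10 ng compound in DMSO for 1 h at 25 °C. FRET substrate a-LPETG-d was then added to 2 μM in 5 mM CaCl2, 150 mM NaCl, 50 mM Tris-HCl pH 7.5, and incubated 24 h at 37 °C. Fluorescence read at ex 320/em 420 nm. Screened in duplicate; % inhibition = 100 − (well/plate positive-control mean ×100).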

The target of another data set is T2, Papain (Carica papaya) (UniProt P00784).
T2 sequence (whole entry): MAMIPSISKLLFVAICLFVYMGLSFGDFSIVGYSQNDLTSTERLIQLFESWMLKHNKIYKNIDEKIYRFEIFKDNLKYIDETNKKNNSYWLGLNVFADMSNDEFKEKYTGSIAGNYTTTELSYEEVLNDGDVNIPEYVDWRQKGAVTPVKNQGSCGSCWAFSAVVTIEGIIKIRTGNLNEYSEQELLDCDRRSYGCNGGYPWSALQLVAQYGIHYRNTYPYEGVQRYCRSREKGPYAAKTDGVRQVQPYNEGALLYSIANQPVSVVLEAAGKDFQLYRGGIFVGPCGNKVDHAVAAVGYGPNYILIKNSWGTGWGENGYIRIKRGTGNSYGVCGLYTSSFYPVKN
As to the kind of experiment: Inhibition of Carica papaya papain. More on the design: concentration or dose not given beside the values. Particulars: concentration not given here.

Another data set concerns Bacillus anthracis. As to the kind of experiment: (§1) Inhibition of Bacillus anthracis sortase A. More on the design: concentration or dose not given beside the values. As to conditions: concentration not given here.
Data set [2] concerns the target T1, Sortase A (Staphylococcus aureus). Briefly: (§2) Inhibition of Staphylococcus aureus sortase A.
The target in a further data set is T3, Sortase A (Staphylococcus aureus, UniProt Q9S446).
T3 sequence (Q9S446 whole entry): T1 sequence (whole entry)
The data set is described as §2.

A short description of data set [3]: Inhibition of Bacillus anthracis sortase C.
Data set [4] can be described thus: Inhibition of Bacillus anthracis sortase B.
Data set [5] can be described thus: as §1.
Substrate in data set [6]: CN(C)CCC(=O)c1cccs1
As to conditions: Staphylococcus aureus; 50 uM.

Substrate in data set [7]: CN(C)CCC(=O)c1ccc(Cl)c(Cl)c1
Particulars: Staphylococcus aureus; 200 uM.

Active and inactive are the calls of the source. The calls are words filed in the database; no cut-off is given here.

On to `O=C(CCNc1ccccc1)c1cccc([N+](=O)[O-])c1`, for which the figures for the inhibition (in data set [1]; at Papain (Carica papaya); with Bacillus anthracis) were 66%, 34% and 87.3%, respectively.
As for `O=C(CCN1CCOCC1)c1ccc(Cl)cc1`, the inhibition in [1] is 84.4%; on Papain (Carica papaya) it was 50.4%; in the data set on Bacillus anthracis it was 90.6%.
On to `C=CC(O)c1cccs1` (racemic), for which the outcome in data set [2] was inactive.
On to `O=C(CCN1CCOCC1)c1ccc(F)cc1`, for which the figures for the inhibition (in [1]; against Papain (Carica papaya); in the data set with Bacillus anthracis) were 47.2%, 46.6% and 89.1%, respectively.
For the molecule `CN(C)CCC(=O)c1cccc([N+](=O)[O-])c1`, the results for the inhibition (in [1]; against Papain (Carica papaya); with Bacillus anthracis) were 54.3%, 47.2% and 90.2%, respectively.
Consider `CN(C)CCC(=O)c1cccs1`, for which the IC50 on Sortase A was 47 µM; in data set [3], 15 µM; in [4], 34 µM; in [5], 4.8 µM. This molecule returned a Ki at Sortase A of 93.2 µM. Moreover, the inhibition in [1] came to 54.8%; on Papain (Carica papaya), 19.1%; in the data set with Bacillus anthracis, 90.7%.
For `CN(C)CCC(=O)c1ccc(S(C)(=O)=O)cc1`, the results for the inhibition (in [1]; against Papain (Carica papaya); with Bacillus anthracis) were 69.8%, 37.1% and 91.3%, respectively.
Turning to `CN(C)CCC(=O)c1ccc(Cl)c(Cl)c1`, the values for the IC50 (at Sortase A; in [3]; in data set [4]) were 15 µM, 20 µM and 14 µM, respectively. Besides, on Sortase A, the inhibition constant (Ki) stood at 15.7 µM. Besides, the results for the inhibition (in data set [1]; at Papain (Carica papaya); in the data set on Bacillus anthracis) were 89.6%, 49.3% and 90.4%, respectively.
In the case of `Cc1ccc(C(=O)CCN2CCOCC2)cc1`, the values for the inhibition (in [1]; against Papain (Carica papaya); in the data set with Bacillus anthracis) were 56.9%, 31.2% and 88.9%, respectively.
As to `CCOC(=O)N1CCN(CCC(=O)c2ccc(Br)cc2)CC1`, the inhibition in [1] is 80.2%; against Papain (Carica papaya), 48.5%; in the data set with Bacillus anthracis, 90.7%.
The like results for `CC1CCCN(CCC(=O)c2ccc(Br)cc2)C1` (stereo not given) were, in that order, 56.9%, 33.8% and 83.7%.
Take `C=CC(=O)c1cccs1`: affinity at Sortase A was put at a Ki of 69 µM.

B1: Sortase A (Staphylococcus aureus), Q9S446 (protein)
chain: T1 sequence (whole entry)
Turning to B1, the Michaelis constant (Km) was 5.8 µM in data set [6] and 5.91 µM in data set [7]. Further, the Vmax in data set [6] was 88.8 s⁻¹; in data set [7], 58 s⁻¹.
